Test results published in ChEMBL document CHEMBL3797089, “Morusin Induces TRAIL Sensitization by Regulating EGFR and DR5 in Human Glioblastoma Cells” (J Nat Prod, 2016).
The source made the active and inactive calls. No cut-off for these calls is given here.

Experiments:
T98G [1] = assay: Reduction of EGFR expression in human T98G cells at 25 uM after 24 hrs by Western blot analysis; format: functional, cell-based
Method in brief: (§1)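 LN18, U87MG, T98G, U251MG and U373MG glioblastoma cells were exposed to morusin for 24 h. Cells were maintained in DMEM, MEM or RPMI with 10% FBS at 37 °C and 5% CO2. Whole-cell lysates were Western blotted for receptor proteins, with β-actin as internal control.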

[2] = Cytotoxicity against human U87MG cells assessed as reduction in cell viability measured up to 20 uM after 24 hrs by MTT assay in presence of TRAIL; format: functional, U-87MG ATCC
Method in brief: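 MTT viability. 3–5 × 10^3 cells/well, treated the next day with TRAIL 100 ng/mL plus increasing morusin concentrations for 24 h. 1 mg/mL MTT for 2 h at 37 °C, lysis overnight, OD 570 nm. Living-cell fractions were used for combination index analysis. Mean ± SD, at least three independent experiments.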

[3] = Cytotoxicity against human U138MG cells assessed as reduction in cell viability after 24 hrs by MTT assay; format: functional, cell-based; details: U138-MG
Method in brief: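 Seeded 3–5 × 10^3 cells/well, treated the next day with a range of morusin (DMSO stock) for 24 h, 37 °C, 5% CO2. Then fresh medium with 1 mg/mL MTT for 2 h at 37 °C, lysis buffer overnight at 37 °C, OD 570 nm. Mean ± SD from at least three independent experiments in triplicate.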

[4] = Stability in human U87MG cells assessed as compound remaining at 10 uM after 24 hrs; format: ADME, cell-based, U-87MG ATCC; details: read-out: Stability
T98G [5] = assay: Reduction of PDGFR expression in human T98G cells at 25 uM after 24 hrs by Western blot analysis; format: functional, cell-based; method in brief: as §1
LN-18 = assay: Effect on DcR2 expression in human LN18 cells upto 25 uM after 24 hrs by Western blot analysis; format: functional, cell-based
Method in brief: (§2)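 Cells exposed to a range of morusin concentrations for 24 h. Cell extracts immunoblotted for DR4, DR5, DcR1 and DcR2, with β-actin as internal control and HRP-conjugated secondary antibodies (1:5000).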

U-87 MG [6] = assay: Effect on cIAP1 expression in human U87MG cells at 25uM after 3 to 18 hrs by Western blot analysis; format: functional, cell-based; details: U-87MG ATCC
Method in brief: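 Time course: U87MG and U373MG cells held at 25 μM morusin for the times indicated. Extracts immunoblotted (cIAP1 or DR5), with β-actin as loading control.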

U-87 MG [7] = assay: Induction of apoptosis in human U87MG cells assessed as increase in cleaved PARP levels at 2.5 uM after 24 hrs by Western blot analysis in presence of TRAIL; format: functional, cell-based; details: U-87MG ATCC
Method in brief: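 U87MG and T98G given TRAIL 25 ng/mL plus morusin 2.5 μM together for 24 h; single-agent arms used TRAIL 50 ng/mL or morusin 5 μM. Lysates immunoblotted for cleaved caspase 3, 8, 9 and cleaved PARP, with β-actin as internal control.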

[8] = Cytotoxicity against human U87MG cells transfected DR5 siRNA assessed as cell death after 24 hrs by MTT assay in presence of TRAIL; format: functional, U-87MG ATCC
Method in brief: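 U87MG cells were transiently transfected with scrambled control or DR5 siRNA by lipofection. At 48 h after transfection they were cotreated with TRAIL at 50 ng/mL and test compound at 20 μM for 24 h. Viability was read by MTT: 1 mg/mL for 2 h at 37 °C, lysis overnight, OD at 570 nm. Data are mean ± SD from ≥3 independent experiments.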

[9] = Reduction of XIAP expression in human U373MG cells after 24 hrs by Western blot analysis; format: functional, cell-based; details: U-373MG ATCC
Method in brief: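 U87MG (MEM) and U373MG (RPMI) cells were given graded morusin concentrations for 24 h. Whole-cell extracts were immunoblotted for anti-apoptotic proteins, with β-actin as loading control.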

U-251 = assay: Induction of DR5 expression in human U251MG cells at 25 uM after 24 hrs by FITC-conjugated flow cytometric analysis; format: functional, cell-based
Method in brief: (§3)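 Cells given 25 μM morusin for 24 h, then stained on ice for 30 min with 0.5 μg/mL FITC-conjugated anti-DR4, anti-DR5 or isotype IgG in FACS buffer. Surface expression read by flow cytometry.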

[10] = Reduction of PDGFR expression in human LN18 cells at 25 uM after 24 hrs by Western blot analysis; format: functional, cell-based; details: LN-18; method in brief: as §1
U-87 MG [11] = assay: Induction of apoptosis in human U87MG cells assessed as apoptic cells at 20 uM after 24 hrs by V-FITC/propidium iodide staining based flow cytometric analysis in presence of TRAIL; format: functional, cell-based; details: U-87MG ATCC
Method in brief: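 (2–3) × 10^5 cells/well given TRAIL 50 ng/mL with morusin 20 μM for 24 h. Annexin V-FITC/PI double staining, flow cytometry; annexin V-positive cells counted as apoptotic. Mean ± SD, t-test against mock.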

[12] = target: Signal transducer and activator of transcription 3 (Homo sapiens) (UniProt P40763); assay: Inhibition of STAT3 phosphorylation in human U373MG cells measured up to 25 uM after 24 hrs by Western blot analysis; format: cell-based; details: U-373MG ATCC
Method in brief: (§4)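 Cells grown in MEM (U87MG) or RPMI (U373MG) with 10% FBS, 5% CO2, 37 °C. Treated for 24 h with the indicated concentrations of morusin (DMSO stock). Whole-cell lysates immunoblotted for phosphorylated and total proteins, with β-actin as internal control.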

[13] = Cytotoxicity against human U87MG cells assessed as cell death after 24 hrs by MTT assay in presence of TRAIL; format: functional, U-87MG ATCC
Method in brief: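 U87MG cells (MEM, 10% FBS) were seeded at (3−5) × 10^3 cells/well and treated 1 day later with TRAIL at 100 ng/mL plus graded test compound for 24 h. Fresh medium with 1 mg/mL MTT was added for 2 h at 37 °C, then lysis buffer overnight at 37 °C, and OD was read at 570 nm. Data are mean ± SD from ≥3 independent experiments in triplicate.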

U-87 MG [14] = assay: Induction of DR5 expression in human U87MG cells at 25 uM after 24 hrs by FITC-conjugated flow cytometric analysis; format: functional, cell-based; details: U-87MG ATCC; method in brief: as §3
U373 MG [15] = assay: Effect on cIAP1 expression in human U373MG cells at 12 to 25 uM after 24 hrs by Western blot analysis; format: functional, cell-based; details: U-373MG ATCC
Method in brief: (§5)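 U87MG and U373MG exposed to a range of morusin concentrations for 24 h. Whole-cell extracts immunoblotted for cIAP1, with β-actin as internal control.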

U-87 MG [16] = assay: Effect on DcR2 expression in human U87MG cells upto 25 uM after 24 hrs by Western blot analysis; format: functional, cell-based; details: U-87MG ATCC; method in brief: as §2
U373 MG [17] = assay: Effect on DR4 expression in human U373MG cells upto 25 uM after 24 hrs by Western blot analysis; format: functional, cell-based; details: U-373MG ATCC; method in brief: as §2
[18] = Reduction of XIAP expression in human U87MG cells at 25 uM by Western blot analysis; format: functional, cell-based; details: U-87MG ATCC, TDE = time-dependent effect
Method in brief: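 Time course: U87MG and U373MG cells were exposed to 25 μM morusin for the indicated times. Whole-cell extracts were Western blotted, with β-actin as internal control.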

[19] = target: Signal transducer and activator of transcription 3 (Homo sapiens) (UniProt P40763); assay: Inhibition of STAT3 phosphorylation in human U87MG cells measured up to 25 uM after 24 hrs by Western blot analysis; format: cell-based; details: U-87MG ATCC; method in brief: as §4
U-87 MG [20] = assay: Effect on cIAP1 expression in human U87MG cells at 12 to 25 uM after 24 hrs by Western blot analysis; format: functional, cell-based; details: U-87MG ATCC; method in brief: as §5

Sequence of Signal transducer and activator of transcription 3 (Homo sapiens) (P40763 whole entry): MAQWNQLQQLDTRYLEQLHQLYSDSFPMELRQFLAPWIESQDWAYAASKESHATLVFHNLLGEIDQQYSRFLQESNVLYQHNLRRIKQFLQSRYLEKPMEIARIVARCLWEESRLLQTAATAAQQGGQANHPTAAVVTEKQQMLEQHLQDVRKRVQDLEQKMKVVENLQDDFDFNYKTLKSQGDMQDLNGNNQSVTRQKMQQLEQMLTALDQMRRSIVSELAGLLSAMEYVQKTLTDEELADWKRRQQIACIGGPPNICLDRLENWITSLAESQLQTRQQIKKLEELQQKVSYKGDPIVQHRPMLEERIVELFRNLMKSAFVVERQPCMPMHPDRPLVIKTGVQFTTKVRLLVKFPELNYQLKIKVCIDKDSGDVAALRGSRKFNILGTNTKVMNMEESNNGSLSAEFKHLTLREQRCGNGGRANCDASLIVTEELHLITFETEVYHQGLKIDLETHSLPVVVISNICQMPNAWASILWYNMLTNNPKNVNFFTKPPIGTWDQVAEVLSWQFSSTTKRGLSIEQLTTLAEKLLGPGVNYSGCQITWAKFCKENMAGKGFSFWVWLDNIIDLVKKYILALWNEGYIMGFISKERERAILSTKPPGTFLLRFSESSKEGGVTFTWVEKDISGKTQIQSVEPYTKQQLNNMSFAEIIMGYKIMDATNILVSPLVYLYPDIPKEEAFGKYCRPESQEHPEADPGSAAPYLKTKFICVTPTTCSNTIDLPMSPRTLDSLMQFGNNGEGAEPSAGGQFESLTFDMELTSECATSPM

With `CC(C)=CCc1c(-c2ccc(O)cc2O)oc2c3c(cc(O)c2c1=O)OC(C)(C)C=C3` [MORUSIN] the Activity (T98G [1]) was “Active”, the CI [2] was less than 0.8 and the IC50 [3] was 24 µM. The remaining at 24 h, 10 µM [4] was greater than 94%, the Activity (T98G [5]) was “Active” and the Activity (LN-18) was “inactive”. The Activity (U-87 MG [6]) was “inactive”, the Activity (U-87 MG [7]) was “Active” and the Activity [8] was 10%. The inhibition [9] was “Dose-dependent effect”, the Activity (U-251) was “Active” and the Activity [10] was “Active”. The Activity (U-87 MG [11]) was “Active”, the inhibition [12] was “Active” and the Activity [13] was 29%. For the same molecule, the Activity (U-87 MG [14]) was “Active”, the Activity (U373 MG [15]) was “inactive” and the Activity (U-87 MG [16]) was “inactive”. The Activity (U373 MG [17]) was “inactive”, the inhibition [18] was “tde” and the inhibition [19] was “Active”. For the same molecule, the Activity (U-87 MG [20]) was “inactive”.
